Experimental data from ChEMBL document CHEMBL1153736, “Application of ring-closing metathesis macrocyclization to the development of Tsg101-binding antagonists” (Bioorg Med Chem Lett, 2010).
Numbered stars: 1 amine (or outer) side, 2 acyl side, 3 side chain; on linkers, the order of the positions; unused ones are H or OH. Bridge positions count the residues as written; N and C are the ends. Square brackets hold non-standard residues; d marks the D form. Peptide text beside a SMILES is read from it. * marks the point of attachment. Fluorescein(5-NHCS) = O=C1OC2(c3ccc(O)cc3Oc3cc(O)ccc32)c2cc(NC(=S)*)ccc21; Gly(N-but-3-enyl) = O=C(CN(CCC=[*:3])[*:1])[*:2]; X3 = O=C(CN(CCCCCCC=[*:3])[*:1])[*:2]; X5 = O=C(CN(CCCCCC=[*:3])[*:1])[*:2]; N(7-octenyl)Gly = C=CCCCCCCNCC(=O)O; X4 = O=C(CN(CCCCC=[*:3])[*:1])[*:2]; X2 = O=C(CN(CC=[*:3])[*:1])[*:2]; Ava = NCCCCC(=O)O

How the values were obtained:
HeLa = experiment: Cellular uptake in human HeLa cells assessed as fluorescence intensity by FACS analysis relative to control; format: ADME, cell-based; conditions: in the assay text read “fluorescence microscopy” for “FACS analysis”
In short: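 Uptake of FITC-tagged peptide-peptoid hybrids was measured by fluorescence microscopy. The value is the average fluorescence intensity of treated cells, quantified from at least 20 cells taken from 4–6 fields, each field holding about 5 cells.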

[1] = target: T1, Tumor susceptibility gene 101 protein (Homo sapiens, UniProt Q99816); experiment: Binding affinity to ubiquitin E2 variant domain of human Tsg101 by fluorescent anisotropy
T1 sequence (Q99816 whole entry): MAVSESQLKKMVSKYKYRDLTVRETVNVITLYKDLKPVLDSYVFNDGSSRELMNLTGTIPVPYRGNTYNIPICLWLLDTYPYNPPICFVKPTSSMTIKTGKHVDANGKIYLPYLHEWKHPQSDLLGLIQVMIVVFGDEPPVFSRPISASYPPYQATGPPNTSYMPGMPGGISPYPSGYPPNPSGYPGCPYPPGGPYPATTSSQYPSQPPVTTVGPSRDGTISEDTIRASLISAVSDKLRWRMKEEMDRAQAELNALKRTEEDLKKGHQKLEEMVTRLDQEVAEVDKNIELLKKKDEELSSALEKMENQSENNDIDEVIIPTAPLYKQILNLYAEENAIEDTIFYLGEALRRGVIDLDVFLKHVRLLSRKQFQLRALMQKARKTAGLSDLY

For `C[C@@H]1NC(=O)[C@H]([C@@H](C)O)NC(=O)[C@@H]2CCCN2C(=O)[C@H](CCC(=O)O)NC(=O)CN(C(=O)CCCCNC(=S)Nc2ccc3c(c2)C2(OC3=O)c3ccc(O)cc3Oc3cc(O)ccc32)CC/C=C/CCCCCCN(CC(=O)N[C@@H](CCC(=O)O)C(N)=O)C(=O)[C@@H]2CCCN2C(=O)[C@@H]2CCCN2C1=O` ({Fluorescein(5-NHCS)-Ava}-[Gly(N-but-3-enyl)]EPTAPP[X3]E-NH2; staple (E) 1-8), the Drug uptake (HeLa) was 100%.

With H-PEPTAPPEE-OH the Drug uptake (HeLa) was 74%.

`C=CCCCCCCN(CC(N)=O)C(=O)[C@H](CCC(=O)O)NC(=O)[C@@H]1CCCN1C(=O)[C@@H]1CCCN1C(=O)[C@H](C)NC(=O)[C@@H](NC(=O)[C@@H]1CCCN1C(=O)CN(CCCCCCC=C)C(=O)[C@@H]1CCCN1C(=O)CCCCNC(=S)Nc1ccc2c(c1)C1(OC2=O)c2ccc(O)cc2Oc2cc(O)ccc21)[C@@H](C)O` gave a Drug uptake (HeLa) of 42%.

`C[C@@H]1NC(=O)[C@H]([C@@H](C)O)NC(=O)[C@@H]2CCCN2C(=O)[C@H](CCC(=O)O)NC(=O)CN(C(=O)CCCCNC(=S)Nc2ccc3c(c2)C2(OC3=O)c3ccc(O)cc3Oc3cc(O)ccc32)CCCCCC/C=C\CCCCCCN(CC(N)=O)C(=O)[C@H](CCC(=O)O)NC(=O)[C@@H]2CCCN2C(=O)[C@@H]2CCCN2C1=O` showed a Drug uptake (HeLa) of 328%.

`C[C@@H]1NC(=O)[C@H]([C@@H](C)O)NC(=O)[C@@H]2CCCN2C(=O)CN(C(=O)[C@@H]2CCCN2C(=O)CCCCNC(=S)Nc2ccc3c(c2)C2(OC3=O)c3ccc(O)cc3Oc3cc(O)ccc32)CC/C=C\CCCCCCN(CC(N)=O)C(=O)[C@H](CCC(=O)O)NC(=O)[C@@H]2CCCN2C(=O)[C@@H]2CCCN2C1=O` was tested, and the Drug uptake (HeLa) was 77%.

With `C[C@@H]1NC(=O)[C@H]([C@@H](C)O)NC(=O)[C@@H]2CCCN2C(=O)[C@H](CCC(=O)O)NC(=O)CN(C(=O)CCCCNC(=S)Nc2ccc3c(c2)C2(OC3=O)c3ccc(O)cc3Oc3cc(O)ccc32)CCC/C=C\CN(CC(N)=O)C(=O)[C@H](CCC(=O)O)NC(=O)[C@@H]2CCCN2C(=O)[C@@H]2CCCN2C1=O` the Kd [1] was greater than 500 µM.

`C=CCN(CC(=O)N[C@@H](CCC(=O)O)C(=O)N1CCC[C@H]1C(=O)N[C@H](C(=O)N[C@@H](C)C(=O)N1CCC[C@H]1C(=O)N1CCC[C@H]1C(=O)N[C@@H](CCC(=O)O)C(=O)N(CC=C)CC(N)=O)[C@@H](C)O)C(=O)CCCCNC(=S)Nc1ccc2c(c1)C1(OC2=O)c2ccc(O)cc2Oc2cc(O)ccc21` (stereo in doubt; 1'-(1,1)) was tested, and the Drug uptake (HeLa) was 74%.

Molecule `C=CCCCCCCN(CC(=O)N[C@@H](CCC(=O)O)C(=O)N1CCC[C@H]1C(=O)N[C@H](C(=O)N[C@@H](C)C(=O)N1CCC[C@H]1C(=O)N1CCC[C@H]1C(=O)N[C@@H](CCC(=O)O)C(=O)N(CCCCCCC=C)CC(N)=O)[C@@H](C)O)C(=O)CCCCNC(=S)Nc1ccc2c(c1)C1(OC2=O)c2ccc(O)cc2Oc2cc(O)ccc21` has a Drug uptake (HeLa) of 35%.

With `C[C@@H]1NC(=O)[C@H]([C@@H](C)O)NC(=O)[C@@H]2CCCN2C(=O)CN(C(=O)[C@@H]2CCCN2C(=O)CCCCNC(=S)Nc2ccc3c(c2)C2(OC3=O)c3ccc(O)cc3Oc3cc(O)ccc32)CCCC/C=C/CN(CC(=O)N[C@@H](CCC(=O)O)C(N)=O)C(=O)[C@@H]2CCCN2C(=O)[C@@H]2CCCN2C1=O` ({Fluorescein(5-NHCS)-Ava}-P[X4]PTAPP[X2]E-NH2; staple (E) 2-8) the Kd [1] was greater than 500 µM.

For `C[C@@H]1NC(=O)[C@H]([C@@H](C)O)NC(=O)[C@@H]2CCCN2C(=O)CN(C(=O)[C@@H]2CCCN2C(=O)CCCCNC(=S)Nc2ccc3c(c2)C2(OC3=O)c3ccc(O)cc3Oc3cc(O)ccc32)CCCCCC/C=C\CCCCCCN(CC(N)=O)C(=O)[C@H](CCC(=O)O)NC(=O)[C@@H]2CCCN2C(=O)[C@@H]2CCCN2C1=O`, the Drug uptake (HeLa) was 199%.

For `C=CCCCCCCN(CC(=O)N1CCC[C@H]1C(=O)N[C@H](C(=O)N[C@@H](C)C(=O)N1CCC[C@H]1C(=O)N1CCC[C@H]1C(=O)N(CCCCCCC=C)CC(=O)N[C@@H](CCC(=O)O)C(N)=O)[C@@H](C)O)C(=O)[C@@H]1CCCN1C(=O)CCCCNC(=S)Nc1ccc2c(c1)C1(OC2=O)c2ccc(O)cc2Oc2cc(O)ccc21` ({Fluorescein(5-NHCS)-Ava}-P[N(7-octenyl)Gly]PTAPP[N(7-octenyl)Gly]E-NH2), the Drug uptake (HeLa) was 45%.

For `C[C@@H]1NC(=O)[C@H]([C@@H](C)O)NC(=O)[C@@H]2CCCN2C(=O)CN(C(=O)[C@@H]2CCCN2C(=O)CCCCNC(=S)Nc2ccc3c(c2)C2(OC3=O)c3ccc(O)cc3Oc3cc(O)ccc32)C/C=C\CN(CC(=O)N[C@@H](CCC(=O)O)C(N)=O)C(=O)[C@@H]2CCCN2C(=O)[C@@H]2CCCN2C1=O` ({Fluorescein(5-NHCS)-Ava}-P[X2]PTAPP[X2]E-NH2; staple (Z) 2-8), the Kd [1] was 218 µM.

`C[C@@H]1NC(=O)[C@H]([C@@H](C)O)NC(=O)[C@@H]2CCCN2C(=O)CN(C(=O)[C@@H]2CCCN2C(=O)CCCCNC(=S)Nc2ccc3c(c2)C2(OC3=O)c3ccc(O)cc3Oc3cc(O)ccc32)CC/C=C/CCCCCCN(CC(=O)N[C@@H](CCC(=O)O)C(N)=O)C(=O)[C@@H]2CCCN2C(=O)[C@@H]2CCCN2C1=O` ({Fluorescein(5-NHCS)-Ava}-P[Gly(N-but-3-enyl)]PTAPP[X3]E-NH2; staple (E) 2-8) showed a Drug uptake (HeLa) of 76%.

For `C[C@@H]1NC(=O)[C@H]([C@@H](C)O)NC(=O)[C@@H]2CCCN2C(=O)CN(C(=O)[C@@H]2CCCN2C(=O)CCCCNC(=S)Nc2ccc3c(c2)C2(OC3=O)c3ccc(O)cc3Oc3cc(O)ccc32)CCCCC/C=C\CN(CC(=O)N[C@@H](CCC(=O)O)C(N)=O)C(=O)[C@@H]2CCCN2C(=O)[C@@H]2CCCN2C1=O` ({Fluorescein(5-NHCS)-Ava}-P[X5]PTAPP[X2]E-NH2; staple (Z) 2-8), the Kd [1] was greater than 500 µM.

In the case of `C[C@@H]1NC(=O)[C@H]([C@@H](C)O)NC(=O)[C@@H]2CCCN2C(=O)CN(C(=O)[C@@H]2CCCN2C(=O)CCCCNC(=S)Nc2ccc3c(c2)C2(OC3=O)c3ccc(O)cc3Oc3cc(O)ccc32)CCCCCC/C=C\CCCCCCN(CC(=O)N[C@@H](CCC(=O)O)C(N)=O)C(=O)[C@@H]2CCCN2C(=O)[C@@H]2CCCN2C1=O` ({Fluorescein(5-NHCS)-Ava}-P[X3]PTAPP[X3]E-NH2; staple (Z) 2-8), the Drug uptake (HeLa) is reported as 200%.

With `C[C@@H]1NC(=O)[C@H]([C@@H](C)O)NC(=O)[C@@H]2CCCN2C(=O)[C@H](CCC(=O)O)NC(=O)CN(C(=O)CCCCNC(=S)Nc2ccc3c(c2)C2(OC3=O)c3ccc(O)cc3Oc3cc(O)ccc32)CCC/C=C\CCCCCCN(CC(N)=O)C(=O)[C@H](CCC(=O)O)NC(=O)[C@@H]2CCCN2C(=O)[C@@H]2CCCN2C1=O` the Kd [1] was 106 µM.

`C[C@@H]1NC(=O)[C@H]([C@@H](C)O)NC(=O)[C@@H]2CCCN2C(=O)[C@H](CCC(=O)O)NC(=O)CN(C(=O)CCCCNC(=S)Nc2ccc3c(c2)C2(OC3=O)c3ccc(O)cc3Oc3cc(O)ccc32)CC/C=C\CCCCCCN(CC(N)=O)C(=O)[C@H](CCC(=O)O)NC(=O)[C@@H]2CCCN2C(=O)[C@@H]2CCCN2C1=O` was tested, and the Drug uptake (HeLa) was 100%.

`C[C@@H]1NC(=O)[C@H]([C@@H](C)O)NC(=O)[C@@H]2CCCN2C(=O)[C@H](CCC(=O)O)NC(=O)CN(C(=O)CCCCNC(=S)Nc2ccc3c(c2)C2(OC3=O)c3ccc(O)cc3Oc3cc(O)ccc32)CCC=CCN(CC(N)=O)C(=O)[C@H](CCC(=O)O)NC(=O)[C@@H]2CCCN2C(=O)[C@@H]2CCCN2C1=O` showed a Kd [1] greater than 500 µM.

`C[C@@H]1NC(=O)[C@H]([C@@H](C)O)NC(=O)[C@@H]2CCCN2C(=O)[C@H](CCC(=O)O)NC(=O)CN(C(=O)CCCCNC(=S)Nc2ccc3c(c2)C2(OC3=O)c3ccc(O)cc3Oc3cc(O)ccc32)CCCCC/C=C\CN(CC(N)=O)C(=O)[C@H](CCC(=O)O)NC(=O)[C@@H]2CCCN2C(=O)[C@@H]2CCCN2C1=O` was tested, and the Kd [1] was greater than 500 µM.

Work on `C[C@@H]1NC(=O)[C@H]([C@@H](C)O)NC(=O)[C@@H]2CCCN2C(=O)[C@H](CCC(=O)O)NC(=O)CN(C(=O)CCCCNC(=S)Nc2ccc3c(c2)C2(OC3=O)c3ccc(O)cc3Oc3cc(O)ccc32)CCCCC/C=C/CN(CC(=O)N[C@@H](CCC(=O)O)C(N)=O)C(=O)[C@@H]2CCCN2C(=O)[C@@H]2CCCN2C1=O` ({Fluorescein(5-NHCS)-Ava}-[X5]EPTAPP[X2]E-NH2; staple (E) 1-8) yielded a Kd [1] greater than 500 µM.

Molecule `C=CCCCCCCN(CC(=O)N[C@@H](CCC(=O)O)C(=O)N1CCC[C@H]1C(=O)N[C@H](C(=O)N[C@@H](C)C(=O)N1CCC[C@H]1C(=O)N1CCC[C@H]1C(=O)N(CCCCCCC=C)CC(=O)N[C@@H](CCC(=O)O)C(N)=O)[C@@H](C)O)C(=O)CCCCNC(=S)Nc1ccc2c(c1)C1(OC2=O)c2ccc(O)cc2Oc2cc(O)ccc21` ({Fluorescein(5-NHCS)-Ava}-[N(7-octenyl)Gly]EPTAPP[N(7-octenyl)Gly]E-NH2) has a Drug uptake (HeLa) of 40%.

Work on `C[C@@H]1NC(=O)[C@H]([C@@H](C)O)NC(=O)[C@@H]2CCCN2C(=O)CN(C(=O)[C@@H]2CCCN2C(=O)CCCCNC(=S)Nc2ccc3c(c2)C2(OC3=O)c3ccc(O)cc3Oc3cc(O)ccc32)CCCCC=CCN(CC(N)=O)C(=O)[C@H](CCC(=O)O)NC(=O)[C@@H]2CCCN2C(=O)[C@@H]2CCCN2C1=O` yielded a Kd [1] of 108 µM.

Molecule `C=CCN(CC(N)=O)C(=O)[C@H](CCC(=O)O)NC(=O)[C@@H]1CCCN1C(=O)[C@@H]1CCCN1C(=O)[C@H](C)NC(=O)[C@@H](NC(=O)[C@@H]1CCCN1C(=O)CN(CC=C)C(=O)[C@@H]1CCCN1C(=O)CCCCNC(=S)Nc1ccc2c(c1)C1(OC2=O)c2ccc(O)cc2Oc2cc(O)ccc21)[C@@H](C)O` has a Drug uptake (HeLa) of 98%.
